Results published in the RNAGym collection of RNA variant scans (doi:10.1126/science.aae0568).
This sample holds only a part of the variants without activity.

B1: tRNA (parent)
chain: GUUCCGUUGGCGUAAUGGUAACGCGUCUCCCUCCUAAGGAGAAGACUGCGGGUUCGAGUCCCGUACGGAACG

Variants of: B1
Experiment: yeast fitness relative to wild type (ratio to wild type); higher = fitter; tRNA-Arg(CCU), competitive growth, 37 C, YPD
Procedure, shortened: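 For this measurement, the tRNA-Arg(CCU) gene was varied by chemical synthesis at a 3% per-site mutation rate across 69 sites, and each variant was placed at the native genomic locus in Saccharomyces cerevisiae. The pooled strains went through a 24-hour competition in YPD at 37°C in six parallel replicates, with amplicons from start and end populations read by 100-nucleotide paired-end sequencing. Darwinian fitness relative to wild type followed from the change in each genotype's frequency. Genotypes needed ≥ 100 starting reads, and estimates < 0.5 were set to 0.5.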
In the case of U8G G10C A20G U59C G67A, the yeast fitness is reported as ≤ 0.5.
For G9A A14C C55U, the yeast fitness was ≤ 0.5.
With U8G C62U U64A G67C the yeast fitness was 0.603.
For G9A U13G A36G, the yeast fitness was 0.574.
Work on G9A C22A yielded a yeast fitness of 0.919.
Variant G9A C22U has a yeast fitness of 1.04.
With G9A C22G the yeast fitness was 0.869.
G9A A20U C22G gave a yeast fitness of 0.53.
G9A C22U C30U showed a yeast fitness of 0.519.
With G9A A43U G56C the yeast fitness was 0.536.
With G9A C29A G50A A69C the yeast fitness was ≤ 0.5.
For G9A C49G, the yeast fitness was 0.896.
For G9A C49A, the yeast fitness was 0.654.
For G9A C29U, the yeast fitness was 0.914.
Variant G9A A45C has a yeast fitness of 0.971.
In the case of G9A A37G A57U C66U, the yeast fitness is reported as ≤ 0.5.
G9A C22A C61U gave a yeast fitness of 0.622.
In the case of G9A A36U G51A C61G, the yeast fitness is reported as ≤ 0.5.
With G9A G10A C31G G52A C61G the yeast fitness was ≤ 0.5.
With G9A G12A C22U U53G the yeast fitness was ≤ 0.5.
For U8G G10C A20G, the yeast fitness was ≤ 0.5.
For G9A C62U A70U, the yeast fitness was 0.68.
In the case of U8G C31G G41C G50C C60U A69C, the yeast fitness is reported as ≤ 0.5.
In the case of U8G C11A C24A C29A C34U C61G A65C, the yeast fitness is reported as ≤ 0.5.
In the case of G9A C24A A36C A37G C49A, the yeast fitness is reported as ≤ 0.5.
Variant G9A G10A C31G G52A has a yeast fitness of 0.531.
In the case of G9A C11A G58C, the yeast fitness is reported as ≤ 0.5.
In the case of G9A C11G C24G U32A G50A C61U G63C, the yeast fitness is reported as ≤ 0.5.
In the case of U8G C11G U32A, the yeast fitness is reported as 0.642.
G9A C34A A45C gave a yeast fitness of 0.541.
For G9A C29U C46U C66U, the yeast fitness was 0.637.
For G9A G10A C31G G52A C62A, the yeast fitness was ≤ 0.5.
With G9A C31U A40G G52C A65G A69G the yeast fitness was ≤ 0.5.
With G9A C29U U47A A57G the yeast fitness was ≤ 0.5.
In the case of G9A A42C, the yeast fitness is reported as 0.855.
In the case of G9A A42U, the yeast fitness is reported as 0.87.
With G9A A42G the yeast fitness was 0.96.
For G9A G10C G25C C33U C62A C66U, the yeast fitness was ≤ 0.5.
In the case of U8G A45U G50A A69C, the yeast fitness is reported as ≤ 0.5.
With G9A C11U A36C G68C the yeast fitness was ≤ 0.5.
With G9A A14U G48C the yeast fitness was ≤ 0.5.
For G9A G12U A14U A37U C49G C60G, the yeast fitness was ≤ 0.5.
With G9A C11U G48A the yeast fitness was 0.715.
For G9A A36C A40C A45C, the yeast fitness was ≤ 0.5.
In the case of G9A G10C G17A G25A, the yeast fitness is reported as ≤ 0.5.
In the case of G9A A40C A70U, the yeast fitness is reported as 0.74.
Work on U8G C24U yielded a yeast fitness of 0.626.
For U8G U26C C60U, the yeast fitness was ≤ 0.5.
G9A A40U gave a yeast fitness of 1.06.
G9A C22A C55U gave a yeast fitness of 0.626.
In the case of G9A G38A C62U, the yeast fitness is reported as 0.939.
With U8G C46G G52A the yeast fitness was ≤ 0.5.
G9A C46G C49U A69U showed a yeast fitness of 1.11.
For G9A A21G U32G G39C G52C, the yeast fitness was ≤ 0.5.
For G9A A21U C24G U28A C60G A70C, the yeast fitness was ≤ 0.5.
For G9A C11U G67C, the yeast fitness was 0.697.
In the case of G9A C27U A36G, the yeast fitness is reported as 0.59.
With U8G C60G the yeast fitness was ≤ 0.5.
For G9A C11U A36C A57G A65U, the yeast fitness was ≤ 0.5.
For U8G C33G U54A U59A G67A, the yeast fitness was ≤ 0.5.
In the case of G9A A40C C49U, the yeast fitness is reported as 0.713.
For G9A C34U A69U, the yeast fitness was 0.549.
G9A A45C C49U showed a yeast fitness of 0.643.
For U8G G17A A70C, the yeast fitness was ≤ 0.5.
With U8G C27A C61A G67A the yeast fitness was ≤ 0.5.
For G9A C24A C49A A57C, the yeast fitness was ≤ 0.5.
For G9A A21C C27A A37G A45C, the yeast fitness was ≤ 0.5.
G9A C30G gave a yeast fitness of 0.707.
For G9A C30U, the yeast fitness was 0.888.
Work on G9A C30A yielded a yeast fitness of 0.964.
With G9A A36U G39A G52C the yeast fitness was ≤ 0.5.
For G9A C34A G58A A70C, the yeast fitness was ≤ 0.5.
For U8G G17A C24G G58C, the yeast fitness was ≤ 0.5.
Work on G9A A21G U59A yielded a yeast fitness of 0.731.
With G9A G23C A37G the yeast fitness was ≤ 0.5.
For G9A A14C A42G C49G U54C G63C A70U, the yeast fitness was ≤ 0.5.
For G9A G52A C61U A69C, the yeast fitness was ≤ 0.5.
For G9A A20G A40C A42U A43C G48A, the yeast fitness was ≤ 0.5.
In the case of G9A A21G C29G C31A C34G, the yeast fitness is reported as ≤ 0.5.
G9A G17C C29G gave a yeast fitness of 0.567.
G9A C27G C31G A36U A40G G48A G52A C60A showed a yeast fitness of 0.575.
With G9A C27A A42C C49G G51C C55G C66U the yeast fitness was ≤ 0.5.
With G9A A21G C61U A65U the yeast fitness was ≤ 0.5.
U8G G52A G67C showed a yeast fitness of 0.521.
Variant G9A G17C A45U A65C has a yeast fitness of 0.583.
In the case of G9A A14G C29U U32A A43U, the yeast fitness is reported as ≤ 0.5.
G9A G56A C62U G67A showed a yeast fitness of 0.525.
For U8G C29A A37U C49A, the yeast fitness was ≤ 0.5.
With G9A C33U A36C A45C G48A C55A the yeast fitness was ≤ 0.5.
With U8G U26A G52A the yeast fitness was 0.59.
With G9A A21G C33A C62U G63C A70C the yeast fitness was ≤ 0.5.
G9A C24G gave a yeast fitness of 0.594.
G9A C24U showed a yeast fitness of 0.997.
For G9A C30A G39A U47A G63C, the yeast fitness was ≤ 0.5.
In the case of G9A A21G A40G A43C U54A, the yeast fitness is reported as ≤ 0.5.
G9A G23C A45G gave a yeast fitness of 0.575.
With U8G C34U C66G the yeast fitness was ≤ 0.5.
Variant G9A C33U has a yeast fitness of 0.897.
In the case of G9A C29A A37G G58A, the yeast fitness is reported as 0.571.
For G9A U13A, the yeast fitness was 1.03.
U8G C29G gave a yeast fitness of 0.55.
U8G C55U gave a yeast fitness of 0.569.
U8G C11U U16C A42U showed a yeast fitness of 0.749.
In the case of G9A C11G C55G G63C G67C, the yeast fitness is reported as 0.578.
In the case of U8G G51A, the yeast fitness is reported as ≤ 0.5.
Variant U8G C24G G41A has a yeast fitness of 0.553.
Work on G9A A40U C62G yielded a yeast fitness of 0.593.
For G9A C24G C29G G39C C55A, the yeast fitness was ≤ 0.5.
With G9A G12U A14U A65U the yeast fitness was ≤ 0.5.
For G9A G38C C66U, the yeast fitness was ≤ 0.5.
With G9A C62A C66U the yeast fitness was ≤ 0.5.
In the case of U8G G9C U54G, the yeast fitness is reported as ≤ 0.5.
With G9A A14U A21U A65G the yeast fitness was 0.556.
G9A C11U C29G showed a yeast fitness of 0.609.
Variant G9A C31U U53A has a yeast fitness of 0.638.
G9A G12U A14U U53A showed a yeast fitness of 0.529.
For G9A A21U A36G A40C, the yeast fitness was ≤ 0.5.
Variant G9A G18A C24G A45U has a yeast fitness of 0.52.
Work on G9A C24U A65C yielded a yeast fitness of 0.536.
For U8G G38A G68U, the yeast fitness was ≤ 0.5.
With U8G C55A C66U the yeast fitness was ≤ 0.5.
For U8G G12A G50C G52C C55U C62U A70C, the yeast fitness was ≤ 0.5.
Work on G9A A20U C66U yielded a yeast fitness of 0.529.
G9A G23C C30G A40U C46U showed a yeast fitness of 0.58.
With G9A C27G C31U C49G G58C the yeast fitness was ≤ 0.5.
With G9A U16C A20C A40G C55U the yeast fitness was ≤ 0.5.
In the case of U8G C22U U28C C62A, the yeast fitness is reported as ≤ 0.5.
G9A A21U G44A C55G showed a yeast fitness of 0.584.
For G9A C22G C31U A65C C66A, the yeast fitness was ≤ 0.5.
Work on U8G U26A C31U yielded a yeast fitness of 0.52.
U8G G41C gave a yeast fitness of 0.657.
Work on U8G G41A yielded a yeast fitness of 0.642.
With G9A C33U A36U U59A the yeast fitness was ≤ 0.5.
In the case of G9A A21U C34G G39A C55U C61G, the yeast fitness is reported as ≤ 0.5.
With G9A U16C C30G C34G A40G C61G A69G the yeast fitness was ≤ 0.5.
With G9A C27G the yeast fitness was 0.757.
With G9A C24G U35C C49U C61G the yeast fitness was ≤ 0.5.
With G9A C11A G38C C60G the yeast fitness was ≤ 0.5.
For U8G C29U G50C U59A, the yeast fitness was ≤ 0.5.
For G9A G25C C30U G51C G58U, the yeast fitness was ≤ 0.5.
For G9A A14U C29G C34A U54A, the yeast fitness was ≤ 0.5.
G9A A20U gave a yeast fitness of 0.829.
For G9A U13A A69U, the yeast fitness was 0.811.
In the case of G9A U13A A69C, the yeast fitness is reported as 0.809.
For G9A G12A C49U, the yeast fitness was 0.692.
With G9A U16C C29G C31A C33G G41A A43G the yeast fitness was ≤ 0.5.
In the case of G9A C31A A42C, the yeast fitness is reported as 0.54.
With G9A C29U U47A A65U the yeast fitness was ≤ 0.5.
Work on G9A A40C A69U yielded a yeast fitness of 0.722.
Work on G9A C66A yielded a yeast fitness of 0.775.
G9A C66G showed a yeast fitness of 0.703.
With G9A U13C A21U A36G A40C A69U the yeast fitness was ≤ 0.5.
With G9A A14C C22G A45C G51C U64C the yeast fitness was ≤ 0.5.
For G9A C30G C31G U32A C66U, the yeast fitness was ≤ 0.5.
G9A A15G showed a yeast fitness of 0.884.
Variant G9A G38A A69C has a yeast fitness of 0.724.
For G9A C34U, the yeast fitness was 0.793.
Variant G9A C34A has a yeast fitness of 0.704.
For G9A C22A A37U C55G, the yeast fitness was ≤ 0.5.
For G9A C24G C34G A69U, the yeast fitness was 0.533.
Work on U8G G58U A65G G67A yielded a yeast fitness of 0.547.
Variant G9A C24U U26G has a yeast fitness of 0.569.
In the case of G9A G68A A69C, the yeast fitness is reported as 0.802.
For U8G C27U C30A A43C, the yeast fitness was ≤ 0.5.
For G9A A43G U59A A69G, the yeast fitness was ≤ 0.5.
In the case of G9A C62G, the yeast fitness is reported as 0.896.
With G9A C62U the yeast fitness was 0.916.
